Assay results reported in the M2OR odorant receptor database.

Assays:
Details in all cases: stereoisomer not certain
OR10A2 (Homo sapiens) = target: T1, OR10A2 (Homo sapiens) (UniProt Q9H208)
T1 sequence (whole entry): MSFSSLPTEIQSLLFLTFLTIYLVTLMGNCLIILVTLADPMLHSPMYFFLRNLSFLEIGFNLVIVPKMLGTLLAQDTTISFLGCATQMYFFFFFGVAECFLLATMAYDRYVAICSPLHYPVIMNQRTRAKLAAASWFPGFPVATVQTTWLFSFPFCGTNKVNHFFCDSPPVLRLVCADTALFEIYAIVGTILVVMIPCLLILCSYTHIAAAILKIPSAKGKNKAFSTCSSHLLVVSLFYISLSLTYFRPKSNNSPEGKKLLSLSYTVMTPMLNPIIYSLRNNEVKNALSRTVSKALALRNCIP
Method in brief: (§1)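 Values were gathered from published papers (main text and supplementary material), with extra details requested from the original authors when needed, and checked for typos and inconsistencies. Each receptor–molecule pair is called responsive (active) if the original authors judged the measured signal statistically different from baseline, and non-responsive (inactive) otherwise. Assay methods varied by source, often transient mammalian cell-line luciferase assays. Recorded details include cell line, G-protein, co-transfected protein and tags.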

OR10A3 (Homo sapiens) = target: T2, OR10A3 (Homo sapiens) (UniProt P58181)
T2 sequence (whole entry): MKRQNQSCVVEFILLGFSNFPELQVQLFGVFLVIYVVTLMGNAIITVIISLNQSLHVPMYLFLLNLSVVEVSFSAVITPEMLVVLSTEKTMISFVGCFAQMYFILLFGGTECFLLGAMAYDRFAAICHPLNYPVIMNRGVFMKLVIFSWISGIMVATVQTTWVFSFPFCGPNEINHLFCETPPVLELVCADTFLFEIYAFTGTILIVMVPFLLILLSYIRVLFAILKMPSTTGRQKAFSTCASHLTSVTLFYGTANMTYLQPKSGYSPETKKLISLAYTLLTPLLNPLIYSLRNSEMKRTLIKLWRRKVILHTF
Method in brief: as §1

OR10A4 (Homo sapiens) = target: T3, OR10A4 (Homo sapiens) (UniProt Q9H209)
T3 sequence (whole entry): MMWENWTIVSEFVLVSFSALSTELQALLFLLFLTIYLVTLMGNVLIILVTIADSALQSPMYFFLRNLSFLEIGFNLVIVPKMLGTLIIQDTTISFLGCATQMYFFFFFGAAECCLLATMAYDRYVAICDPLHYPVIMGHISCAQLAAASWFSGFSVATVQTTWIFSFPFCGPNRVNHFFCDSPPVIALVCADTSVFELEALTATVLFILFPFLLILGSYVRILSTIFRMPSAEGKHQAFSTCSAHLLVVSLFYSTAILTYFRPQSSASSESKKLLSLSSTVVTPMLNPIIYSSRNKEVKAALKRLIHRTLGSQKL
Method in brief: as §1

OR10A5 (Homo sapiens) = target: T4, OR10A5 (Homo sapiens) (UniProt Q9H207)
T4 sequence (whole entry): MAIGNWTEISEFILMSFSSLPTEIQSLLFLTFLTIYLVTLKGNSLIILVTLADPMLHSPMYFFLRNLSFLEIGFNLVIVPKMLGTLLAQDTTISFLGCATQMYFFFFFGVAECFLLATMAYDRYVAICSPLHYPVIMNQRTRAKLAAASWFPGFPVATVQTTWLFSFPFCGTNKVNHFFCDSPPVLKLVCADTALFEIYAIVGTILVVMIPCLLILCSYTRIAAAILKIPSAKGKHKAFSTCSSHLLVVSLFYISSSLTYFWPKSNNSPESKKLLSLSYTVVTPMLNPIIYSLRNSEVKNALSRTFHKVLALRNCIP
Method in brief: as §1

OR10A6 (Homo sapiens) = target: T5, OR10A6 (Homo sapiens) (UniProt Q8NH74)
T5 sequence (whole entry): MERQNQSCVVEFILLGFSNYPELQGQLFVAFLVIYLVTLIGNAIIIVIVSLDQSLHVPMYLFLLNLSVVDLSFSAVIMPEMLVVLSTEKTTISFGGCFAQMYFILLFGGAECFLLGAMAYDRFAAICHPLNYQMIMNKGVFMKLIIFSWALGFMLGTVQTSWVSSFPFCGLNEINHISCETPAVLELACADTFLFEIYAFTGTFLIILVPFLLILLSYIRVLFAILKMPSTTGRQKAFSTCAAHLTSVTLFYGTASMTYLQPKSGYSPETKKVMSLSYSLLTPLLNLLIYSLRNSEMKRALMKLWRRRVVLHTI
Method in brief: as §1

OR10A7 (Homo sapiens) = target: T6, OR10A7 (Homo sapiens) (UniProt Q8NGE5)
T6 sequence (whole entry): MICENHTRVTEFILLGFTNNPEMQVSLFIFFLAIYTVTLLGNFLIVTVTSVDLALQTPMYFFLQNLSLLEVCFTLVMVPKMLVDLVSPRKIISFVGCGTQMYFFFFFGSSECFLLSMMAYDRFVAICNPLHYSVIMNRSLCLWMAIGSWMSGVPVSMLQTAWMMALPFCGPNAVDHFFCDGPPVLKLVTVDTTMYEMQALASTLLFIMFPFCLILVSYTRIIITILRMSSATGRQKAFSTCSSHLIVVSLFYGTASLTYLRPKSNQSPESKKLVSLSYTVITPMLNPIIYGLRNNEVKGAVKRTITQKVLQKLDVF
Method in brief: as §1

OR10AD1 (Homo sapiens) = target: T7, OR10AD1 (Homo sapiens) (UniProt Q8NGE0)
T7 sequence (whole entry): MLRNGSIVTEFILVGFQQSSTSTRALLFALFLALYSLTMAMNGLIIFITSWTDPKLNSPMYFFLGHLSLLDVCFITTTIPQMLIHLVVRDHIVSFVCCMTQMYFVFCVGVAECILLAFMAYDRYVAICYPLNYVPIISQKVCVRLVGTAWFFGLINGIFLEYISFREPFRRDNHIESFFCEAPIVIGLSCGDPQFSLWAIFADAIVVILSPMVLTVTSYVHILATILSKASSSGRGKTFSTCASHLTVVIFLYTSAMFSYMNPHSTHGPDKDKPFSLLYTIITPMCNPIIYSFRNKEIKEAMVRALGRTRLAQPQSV
Method in brief: as §1

OR10AG1 (Homo sapiens) = target: T8, OR10AG1 (Homo sapiens) (UniProt Q8NH19)
T8 sequence (whole entry): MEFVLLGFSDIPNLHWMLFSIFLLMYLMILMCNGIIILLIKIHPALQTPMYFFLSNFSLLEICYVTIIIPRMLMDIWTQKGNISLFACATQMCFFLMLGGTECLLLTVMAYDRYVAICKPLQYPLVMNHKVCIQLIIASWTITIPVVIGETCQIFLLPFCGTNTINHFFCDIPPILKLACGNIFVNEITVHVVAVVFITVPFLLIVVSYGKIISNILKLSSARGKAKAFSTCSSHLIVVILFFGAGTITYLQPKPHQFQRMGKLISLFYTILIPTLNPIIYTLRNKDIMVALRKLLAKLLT
Method in brief: as §1

OR10C1 (Homo sapiens) = target: T9, OR10C1 (Homo sapiens) (UniProt Q96KK4)
T9 sequence (whole entry): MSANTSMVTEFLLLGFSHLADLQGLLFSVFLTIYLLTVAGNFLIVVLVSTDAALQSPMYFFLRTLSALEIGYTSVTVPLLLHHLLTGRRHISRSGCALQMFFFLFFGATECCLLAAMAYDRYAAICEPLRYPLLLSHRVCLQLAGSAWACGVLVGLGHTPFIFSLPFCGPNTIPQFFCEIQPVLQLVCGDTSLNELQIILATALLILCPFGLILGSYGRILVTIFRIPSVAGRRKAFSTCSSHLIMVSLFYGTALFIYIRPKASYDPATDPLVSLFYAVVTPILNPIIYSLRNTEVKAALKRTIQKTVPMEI
Method in brief: as §1

OR10D3 (Homo sapiens) = target: T10, OR10D3 (Homo sapiens) (UniProt Q8NH80)
T10 sequence (whole entry): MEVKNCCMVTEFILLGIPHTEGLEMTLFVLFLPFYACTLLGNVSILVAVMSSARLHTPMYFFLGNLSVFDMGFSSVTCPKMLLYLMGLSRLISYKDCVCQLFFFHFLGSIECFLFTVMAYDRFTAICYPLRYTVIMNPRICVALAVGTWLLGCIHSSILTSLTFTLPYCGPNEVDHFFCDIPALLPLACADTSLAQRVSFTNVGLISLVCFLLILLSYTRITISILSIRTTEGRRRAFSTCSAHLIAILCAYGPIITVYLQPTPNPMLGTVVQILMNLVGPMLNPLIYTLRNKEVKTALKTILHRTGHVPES
Method in brief: as §1

O5AN1 = system: T11, O5AN1
T11 sequence (whole entry): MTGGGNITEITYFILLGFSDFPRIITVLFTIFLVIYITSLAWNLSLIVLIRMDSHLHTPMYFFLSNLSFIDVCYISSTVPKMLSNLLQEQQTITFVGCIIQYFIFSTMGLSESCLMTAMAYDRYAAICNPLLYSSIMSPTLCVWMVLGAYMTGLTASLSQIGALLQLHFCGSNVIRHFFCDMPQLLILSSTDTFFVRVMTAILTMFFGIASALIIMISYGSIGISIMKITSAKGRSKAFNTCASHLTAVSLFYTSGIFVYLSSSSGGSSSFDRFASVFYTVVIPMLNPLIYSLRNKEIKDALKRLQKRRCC
Method in brief: as §1

Measured: odorant receptor agonist call

CCCCCC(=O)C(C)C(C)=O (configuration not stated)
not listed: O5AN1
inactive: all other assays above

O=C1CCCCCCCCCCCCCC1
active: O5AN1

OC1CCCCCCCCCCCCCC1
active: O5AN1
